Assay results taken from ChEMBL document CHEMBL2016522, “Discovery and Hit-to-Lead Optimization of Non-ATP Competitive MK2 (MAPKAPK2) Inhibitors” (ACS Med Chem Lett, 2011).

What was measured:
Homo sapiens = species on record: Homo sapiens; experiment: (§1) Inhibition of IL1beta-stimulated MMP13 secretion in human primary chondrocytes incubated for 30 mins prior to IL1beta-stimulation measured after 24 hrs by ELISA; type: functional, cell-based
Outline: (§2)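 Cells are treated with a range of compound concentrations, then stimulated with IL1-β, and secreted MMP-13 is measured. Two cell systems are used: the SW1353 line and human primary chondrocytes derived from osteoarthritis tissue. Each data point is the average, with standard error, of duplicate samples.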

SW1353 = experiment: Inhibition of IL1beta-stimulated MMP13 secretion in human SW1353 cells incubated for 30 mins prior to IL1beta-stimulation measured after 24 hrs by ELISA; type: functional, cell-based; outline: as §2
THP-1 [1] = experiment: Antiinflammatory activity in human THP1 cells assessed as inhibition of LPS-induced TNFalpha production incubated for 30 mins prior to LPS-challenge measured after 3 hrs by ELISA; type: functional, cell-based
Outline: (§3)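 Human THP1 acute monocytic leukemia cells are treated with a range of compound concentrations and stimulated with LPS. Secreted TNFα or IL6 is then measured. Each data point is the average, with standard error, of duplicate samples.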

THP-1 [2] = experiment: Antiinflammatory activity in human THP1 cells assessed as inhibition of LPS-induced IL6 production incubated for 30 mins prior to LPS-challenge measured after 18 hrs by immunoabsorbent-based electrochemical luminescence assay; type: functional, cell-based; outline: as §3
[3] = target: Casein kinase I isoform gamma-3 (Homo sapiens) (UniProt Q9Y6M4); experiment: Inhibition of human CK1gamma3 at 10 uM
Sequence of Casein kinase I isoform gamma-3 (Homo sapiens) (Q9Y6M4 whole entry, looked up, canonical isoform): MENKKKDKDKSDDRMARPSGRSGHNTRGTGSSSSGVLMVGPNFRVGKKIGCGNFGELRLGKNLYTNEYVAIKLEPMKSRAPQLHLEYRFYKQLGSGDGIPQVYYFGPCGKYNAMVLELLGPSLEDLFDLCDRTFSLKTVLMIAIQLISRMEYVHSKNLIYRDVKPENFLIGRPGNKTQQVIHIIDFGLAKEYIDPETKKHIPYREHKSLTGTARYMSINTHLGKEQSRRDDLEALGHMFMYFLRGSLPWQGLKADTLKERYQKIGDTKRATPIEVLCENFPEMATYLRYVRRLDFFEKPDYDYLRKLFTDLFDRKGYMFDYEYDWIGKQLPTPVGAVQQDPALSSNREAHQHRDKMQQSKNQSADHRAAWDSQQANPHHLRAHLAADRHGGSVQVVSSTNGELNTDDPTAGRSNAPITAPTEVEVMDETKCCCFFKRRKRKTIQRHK

[4] = AUC (0 to 6 hrs) in rat at 10 mg/kg, po; type: ADME, organism-based; design: time < 6 hr, dose 10 mg/kg, route oral; settings: plasma
Outline: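 Single oral dose of 10 mg/kg in rats. Plasma exposure is reported as AUC in nM h.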

[5] = target: T1, MAP kinase-activated protein kinase 2 (Homo sapiens, UniProt P49137); experiment: Inhibition of MK2 using Acam peptide as substrate incubated for 30 mins prior to substrate addition measured after 10 mins using 100 uM ATP by DELFIA assay
T1 sequence (P49137 whole entry): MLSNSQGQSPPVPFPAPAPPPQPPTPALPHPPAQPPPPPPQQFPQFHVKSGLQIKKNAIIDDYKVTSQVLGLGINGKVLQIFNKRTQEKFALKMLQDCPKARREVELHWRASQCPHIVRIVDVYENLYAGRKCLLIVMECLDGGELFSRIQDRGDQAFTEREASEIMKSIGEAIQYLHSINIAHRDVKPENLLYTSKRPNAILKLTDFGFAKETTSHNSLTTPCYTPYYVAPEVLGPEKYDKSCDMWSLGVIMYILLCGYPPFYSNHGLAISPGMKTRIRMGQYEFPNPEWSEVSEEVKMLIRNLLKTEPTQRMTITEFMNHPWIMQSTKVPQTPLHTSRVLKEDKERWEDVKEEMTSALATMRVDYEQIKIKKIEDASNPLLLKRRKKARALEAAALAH

[6] = target: T1, MAP kinase-activated protein kinase 2; experiment: Inhibition of MK2-mediated HSP27 phosphorylation in IL-1beta stimulated human SW1353 cells incubated for 30 mins prior to IL-1beta-stimulation measured after 27 mins by ELISA; type: cell-based
[7] = Cytotoxicity against human SW1353 cells after 30 mins by ATP-dependent luciferase luminescence assay; type: cell-based
[8] = as §1; type: functional, cell-based; outline: as §2
Cytochrome P450 2D6 [9] = target: T2, Cytochrome P450 2D6 (Homo sapiens, UniProt P10635); experiment: Inhibition of CYP2D6 in human liver microsomes co-incubated with dextromethorphan; type: ADME, Microsome
T2 sequence (P10635 whole entry): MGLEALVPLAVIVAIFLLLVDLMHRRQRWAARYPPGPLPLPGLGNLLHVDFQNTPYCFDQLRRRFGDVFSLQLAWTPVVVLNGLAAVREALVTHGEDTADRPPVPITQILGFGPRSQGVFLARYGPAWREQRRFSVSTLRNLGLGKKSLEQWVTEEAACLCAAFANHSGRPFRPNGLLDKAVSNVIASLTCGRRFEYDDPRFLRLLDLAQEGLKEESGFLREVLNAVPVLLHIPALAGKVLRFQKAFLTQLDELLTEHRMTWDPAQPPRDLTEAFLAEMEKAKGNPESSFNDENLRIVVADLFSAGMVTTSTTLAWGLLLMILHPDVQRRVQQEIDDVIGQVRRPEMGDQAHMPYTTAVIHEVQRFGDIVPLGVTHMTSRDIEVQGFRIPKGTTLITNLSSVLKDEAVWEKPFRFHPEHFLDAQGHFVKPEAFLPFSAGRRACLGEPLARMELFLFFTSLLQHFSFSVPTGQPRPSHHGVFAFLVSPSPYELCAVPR
Outline: (§4)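 Tested against a panel of cytochrome P450 enzymes at compound concentrations up to 30 μM.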

Cytochrome P450 2D6 [10] = target: T2, Cytochrome P450 2D6; experiment: Inhibition of CYP2D6 in human liver microsomes using dextromethorphan as substrate incubated for 30 mins prior to substrate addition; type: ADME, Microsome; outline: as §4
Cytochrome P450 2C9 [11] = target: T3, Cytochrome P450 2C9 (Homo sapiens, UniProt P11712); experiment: Inhibition of CYP2C9 in human liver microsomes co-incubated with tolbutamide; type: ADME, Microsome; outline: as §4
T3 sequence (P11712 whole entry): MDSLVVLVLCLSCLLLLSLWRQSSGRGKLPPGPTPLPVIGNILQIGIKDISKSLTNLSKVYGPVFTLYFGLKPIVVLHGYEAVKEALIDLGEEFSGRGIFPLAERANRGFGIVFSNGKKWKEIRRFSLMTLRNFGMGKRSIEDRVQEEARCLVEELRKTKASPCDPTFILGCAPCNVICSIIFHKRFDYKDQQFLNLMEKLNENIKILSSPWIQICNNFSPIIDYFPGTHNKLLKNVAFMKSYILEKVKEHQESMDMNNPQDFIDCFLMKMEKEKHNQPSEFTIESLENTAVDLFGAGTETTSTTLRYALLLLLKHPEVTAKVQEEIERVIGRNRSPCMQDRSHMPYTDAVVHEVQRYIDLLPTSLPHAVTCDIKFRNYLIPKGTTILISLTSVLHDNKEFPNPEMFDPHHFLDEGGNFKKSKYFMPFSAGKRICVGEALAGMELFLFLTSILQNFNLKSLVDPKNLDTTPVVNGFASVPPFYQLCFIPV

Cytochrome P450 3A4 [12] = target: T4, Cytochrome P450 3A4 (Homo sapiens, UniProt P08684); experiment: Inhibition of CYP3A4 in human liver microsomes co-incubated with testosterone; type: ADME, Microsome; outline: as §4
T4 sequence (P08684 whole entry): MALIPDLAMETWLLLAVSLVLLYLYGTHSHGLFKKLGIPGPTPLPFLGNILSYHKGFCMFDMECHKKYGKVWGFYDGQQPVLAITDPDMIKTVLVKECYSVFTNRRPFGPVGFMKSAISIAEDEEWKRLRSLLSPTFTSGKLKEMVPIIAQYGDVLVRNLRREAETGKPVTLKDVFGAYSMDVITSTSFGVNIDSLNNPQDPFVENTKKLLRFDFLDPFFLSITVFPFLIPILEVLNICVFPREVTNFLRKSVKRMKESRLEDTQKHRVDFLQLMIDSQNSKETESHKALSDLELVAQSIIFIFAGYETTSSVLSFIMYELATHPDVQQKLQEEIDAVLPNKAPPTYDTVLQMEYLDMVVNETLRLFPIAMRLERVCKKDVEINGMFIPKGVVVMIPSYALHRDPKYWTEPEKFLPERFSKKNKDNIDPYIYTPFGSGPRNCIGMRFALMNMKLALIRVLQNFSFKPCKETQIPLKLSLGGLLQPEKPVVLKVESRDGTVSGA

Cytochrome P450 2C9 [13] = target: T3, Cytochrome P450 2C9; experiment: Inhibition of CYP2C9 in human liver microsomes using tolbutamide as substrate incubated for 30 mins prior to substrate addition; type: ADME, Microsome; outline: as §4
Cytochrome P450 3A4 [14] = target: T4, Cytochrome P450 3A4; experiment: Inhibition of CYP3A4 in human liver microsomes using testosterone as substrate incubated for 30 mins prior to substrate addition; type: ADME, Microsome; outline: as §4
[15] = target: Hepatocyte growth factor receptor (Homo sapiens, UniProt P08581); experiment: Inhibition of human MET
[16] = target: Insulin-like growth factor 1 receptor (Homo sapiens, UniProt P08069); experiment: Inhibition of human IGF1R
[17] = target: Testis-specific serine/threonine-protein kinase 2 (Homo sapiens, UniProt Q96PF2); experiment: Inhibition of human TSSK2
Sequence of Testis-specific serine/threonine-protein kinase 2 (Q96PF2 whole entry): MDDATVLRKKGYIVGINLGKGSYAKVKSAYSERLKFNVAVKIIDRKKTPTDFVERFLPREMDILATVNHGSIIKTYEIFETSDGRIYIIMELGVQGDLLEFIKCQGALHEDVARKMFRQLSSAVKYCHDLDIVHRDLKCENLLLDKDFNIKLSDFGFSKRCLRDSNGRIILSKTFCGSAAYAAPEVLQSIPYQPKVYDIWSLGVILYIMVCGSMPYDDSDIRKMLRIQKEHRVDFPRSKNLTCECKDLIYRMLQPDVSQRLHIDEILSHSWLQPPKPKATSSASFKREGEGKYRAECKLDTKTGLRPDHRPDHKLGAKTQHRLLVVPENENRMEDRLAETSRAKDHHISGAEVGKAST

[18] = target: Serine/threonine-protein kinase 3 (Homo sapiens, UniProt Q13188); experiment: Inhibition of human MST2
Sequence of Serine/threonine-protein kinase 3 (Q13188 whole entry): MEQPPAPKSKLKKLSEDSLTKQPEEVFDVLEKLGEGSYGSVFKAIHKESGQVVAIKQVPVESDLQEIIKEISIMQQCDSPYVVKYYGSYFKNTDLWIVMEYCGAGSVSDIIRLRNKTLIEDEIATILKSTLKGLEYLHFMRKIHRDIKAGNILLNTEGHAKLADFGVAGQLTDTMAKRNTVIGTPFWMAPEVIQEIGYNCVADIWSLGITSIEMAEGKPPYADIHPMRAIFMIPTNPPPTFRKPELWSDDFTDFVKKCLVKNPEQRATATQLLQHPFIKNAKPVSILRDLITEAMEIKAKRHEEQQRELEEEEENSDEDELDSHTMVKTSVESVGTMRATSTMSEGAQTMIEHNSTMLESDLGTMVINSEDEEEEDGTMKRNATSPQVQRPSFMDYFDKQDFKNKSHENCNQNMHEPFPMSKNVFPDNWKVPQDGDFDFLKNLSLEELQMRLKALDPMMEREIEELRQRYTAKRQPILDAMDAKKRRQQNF

[19] = target: RAC-alpha serine/threonine-protein kinase (Homo sapiens, UniProt P31749); experiment: Inhibition of human AKT1
[20] = target: Calcium/calmodulin-dependent protein kinase type IV (Homo sapiens, UniProt Q16566); experiment: Inhibition of human CAMK4
[21] = target: Serine/threonine-protein kinase Chk1 (Homo sapiens, UniProt O14757); experiment: Inhibition of human CHK1
[22] = target: Interleukin-1 receptor-associated kinase 4 (Homo sapiens, UniProt Q9NWZ3); experiment: Inhibition of human IRAK4
[23] = target: Rho-associated protein kinase 2 (Homo sapiens, UniProt O75116); experiment: Inhibition of human ROCK2
Sequence of Rho-associated protein kinase 2 (O75116 whole entry): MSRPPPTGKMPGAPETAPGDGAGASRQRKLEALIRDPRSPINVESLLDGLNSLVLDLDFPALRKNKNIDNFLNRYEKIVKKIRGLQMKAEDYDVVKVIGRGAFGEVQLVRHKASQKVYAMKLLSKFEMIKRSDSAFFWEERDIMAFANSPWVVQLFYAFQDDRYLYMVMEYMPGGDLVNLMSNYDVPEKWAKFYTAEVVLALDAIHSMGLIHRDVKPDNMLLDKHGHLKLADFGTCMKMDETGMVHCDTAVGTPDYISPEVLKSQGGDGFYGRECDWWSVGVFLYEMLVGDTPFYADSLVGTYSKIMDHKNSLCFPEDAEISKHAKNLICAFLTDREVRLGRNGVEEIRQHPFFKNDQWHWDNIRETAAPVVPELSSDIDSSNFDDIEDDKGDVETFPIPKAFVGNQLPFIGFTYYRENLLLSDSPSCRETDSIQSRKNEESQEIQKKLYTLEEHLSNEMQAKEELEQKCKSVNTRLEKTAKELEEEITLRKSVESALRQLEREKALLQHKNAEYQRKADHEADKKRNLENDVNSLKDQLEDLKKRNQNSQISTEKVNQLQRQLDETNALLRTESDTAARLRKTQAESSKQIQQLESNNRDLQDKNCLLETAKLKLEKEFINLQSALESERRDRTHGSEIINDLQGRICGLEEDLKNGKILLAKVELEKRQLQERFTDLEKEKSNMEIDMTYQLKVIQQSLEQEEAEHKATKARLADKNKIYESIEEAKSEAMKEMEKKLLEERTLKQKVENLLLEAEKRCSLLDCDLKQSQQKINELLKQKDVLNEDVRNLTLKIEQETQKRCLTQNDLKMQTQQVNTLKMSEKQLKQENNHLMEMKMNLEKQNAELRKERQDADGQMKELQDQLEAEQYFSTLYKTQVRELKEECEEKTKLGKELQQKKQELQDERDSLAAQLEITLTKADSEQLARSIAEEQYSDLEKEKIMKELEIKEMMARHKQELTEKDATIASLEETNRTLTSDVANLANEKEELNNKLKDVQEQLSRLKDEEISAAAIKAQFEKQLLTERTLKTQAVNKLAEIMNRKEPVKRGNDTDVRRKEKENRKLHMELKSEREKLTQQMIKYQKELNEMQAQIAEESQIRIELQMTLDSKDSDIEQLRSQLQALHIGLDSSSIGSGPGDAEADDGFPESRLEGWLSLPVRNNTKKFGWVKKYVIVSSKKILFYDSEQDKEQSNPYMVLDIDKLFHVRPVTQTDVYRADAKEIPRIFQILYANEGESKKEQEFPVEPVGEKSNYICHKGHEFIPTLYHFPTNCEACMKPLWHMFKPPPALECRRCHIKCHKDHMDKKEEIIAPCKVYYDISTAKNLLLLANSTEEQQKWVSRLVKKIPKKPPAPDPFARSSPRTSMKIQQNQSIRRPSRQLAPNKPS

[24] = target: Inhibitor of nuclear factor kappa-B kinase subunit beta (Homo sapiens, UniProt O14920); experiment: Inhibition of human IKKB
[25] = target: Casein kinase I isoform delta (Homo sapiens, UniProt P48730); experiment: Inhibition of human CSNK1D
Sequence of Casein kinase I isoform delta (P48730 whole entry, canonical isoform): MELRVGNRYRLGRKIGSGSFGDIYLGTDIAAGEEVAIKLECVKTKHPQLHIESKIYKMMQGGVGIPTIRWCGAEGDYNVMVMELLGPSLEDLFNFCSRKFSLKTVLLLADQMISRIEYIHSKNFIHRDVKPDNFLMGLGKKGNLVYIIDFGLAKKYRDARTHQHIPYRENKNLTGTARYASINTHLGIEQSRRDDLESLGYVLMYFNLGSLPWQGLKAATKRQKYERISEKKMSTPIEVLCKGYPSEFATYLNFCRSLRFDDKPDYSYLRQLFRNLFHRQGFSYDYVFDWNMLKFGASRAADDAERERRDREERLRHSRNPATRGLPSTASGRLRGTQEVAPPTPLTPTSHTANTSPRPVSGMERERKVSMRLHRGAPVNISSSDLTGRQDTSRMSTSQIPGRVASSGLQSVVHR

[26] = Solubility of the compound; type: physicochemical
[27] = target: T1, MAP kinase-activated protein kinase 2; experiment: Inhibition of MK2 using Acam peptide as substrate incubated for 30 mins prior to substrate addition measured after 10 mins using 2 uM ATP by DELFIA assay
[28] = target: Tyrosine-protein kinase Lck (Homo sapiens, UniProt P06239); experiment: Inhibition of human LCK

Compound | IC50 [5] | EC50 [6] | CC50 at 0.5 h [7] | other results
O=C(c1ccc(-c2ccc(Cl)cc2)o1)N(Cc1ccccn1)c1ccc(N2CCNCC2)cc1 [listing 1 of 2 here] | – | – | – | inhibition (Homo sapiens): Dose-dependent effect; inhibition (SW1353): Dose-dependent effect; inhibition (THP-1 [1]): Dose-dependent effect; inhibition (THP-1 [2]): Dose-dependent effect; inhibition [3]: > 50%
Cl.O=C(c1ccc(-c2ccc(Cl)cc2)o1)N(Cc1ccccn1)c1ccc(N2CCNCC2)cc1 | – | – | – | AUC(0-t) at 6 h [4]: 2.3 µM·h
CN1CCN(c2ccc(NC(=O)c3ccc(-c4ccc(Cl)cc4)o3)cc2)CC1 | 6 µM | 20 µM | – | –
O=C(Nc1ccc(N2CCC(O)CC2)cc1)c1ccc(-c2ccc(Cl)cc2)o1 | > 20 µM | – | – | –
CC(C)N(C(=O)c1ccc(-c2ccc(Cl)cc2)o1)c1ccc(N2CCNCC2)cc1 | 1.2 µM | 2.7 µM | > 20 µM | –
O=C(Nc1ccc(C2=CCNCC2)cc1)c1ccc(-c2ccc(Cl)cc2)o1 | 2.1 µM | 1.3 µM | 6.5 µM | –
COc1ccc(-c2ccc(C(=O)Nc3ccc(N4CCNCC4)cc3)o2)cc1 | 22 µM | 8 µM | – | –
O=C(Nc1ccc(N2CCNCC2)cc1)c1csc(-c2ccc(Cl)cc2)n1 | 9.5 µM | 0.9 µM | 0.9 µM | –
Cn1ccnc1CN(C(=O)c1ccc(-c2ccc(Cl)cc2)o1)c1ccc(N2CCNCC2)cc1 | – | – | > 20 µM | –
Cc1cc(Cl)ccc1-c1ccc(C(=O)Nc2ccc(N3CCNCC3)cc2)o1 | 5.9 µM | 1.4 µM | 8.8 µM | –
O=C(Nc1ccc(N2CCNCC2)cc1C(F)(F)F)c1ccc(-c2ccc(Cl)cc2)o1 | > 20 µM | > 8 µM | 18 µM | –
O=C(Nc1ccc(N2CCNCC2)cc1)c1cccc(-c2ccc(Cl)cc2)n1 | 11 µM | 3.9 µM | > 10 µM | –
O=C(c1ccc(-c2ccc(Cl)cc2)o1)N(Cc1ccccn1)c1ccc(N2CCNCC2)cc1 [listing 2 of 2 here] | – | – | > 20 µM | IC50 [8]: 2.2 µM; IC50 (Cytochrome P450 2D6 [9]): > 20 µM; IC50 (SW1353): 5.7 µM; IC50 (Cytochrome P450 2D6 [10]): > 20 µM; IC50 (Cytochrome P450 2C9 [11]): > 20 µM; IC50 (THP-1 [1]): 4.4 µM; IC50 (THP-1 [2]): 5.2 µM; IC50 (Cytochrome P450 3A4 [12]): > 20 µM; IC50 (Cytochrome P450 2C9 [13]): > 30 µM; IC50 (Cytochrome P450 3A4 [14]): > 20 µM
CCCN(C(=O)c1ccc(-c2ccc(Cl)cc2)o1)c1ccc(N2CCNCC2)cc1 | – | – | > 20 µM | –
O=C(Nc1ccc(N2CCNCC2)cc1)c1ccc(-c2ccc(Cl)s2)o1 | 6.9 µM | > 8 µM | > 20 µM | –
O=C(Nc1ccc(N2CCNCC2)cc1)c1cc(-c2ccc(Cl)cc2)on1 | 7.5 µM | 1.9 µM | 1 µM | –
O=C(Nc1ccc(N2CCNCC2)cc1)c1ccc(-c2ccccc2Cl)o1 | 8 µM | > 8 µM | 15 µM | –
CCN(C(=O)c1ccc(-c2ccc(Cl)cc2)o1)c1ccc(N2CCNCC2)cc1 | – | – | > 8 µM | –
O=C(Nc1ccc(N2CCNCC2)cc1)c1ccc(-c2ccc(C(F)(F)F)cc2)o1 | 20 µM | > 7.7 µM | > 15 µM | –
O=C(c1ccc(-c2ccc(Cl)cc2)o1)N(Cc1ccncc1)c1ccc(N2CCNCC2)cc1 | – | – | > 8 µM | –
O=C(Nc1ccc(N2CCNCC2=O)cc1)c1ccc(-c2ccc(Cl)cc2)o1 | 15 µM | – | – | –
O=C(Nc1ccc(N2CCNCC2)cc1)c1ccc(-c2cccc(Cl)c2)o1 | > 20 µM | > 5 µM | 13 µM | –
O=C(Nc1ccc(N2CCNCC2)cc1)c1ccc(-c2ccc(Cl)cc2Cl)o1 | 7.6 µM | 1.6 µM | 8.1 µM | –
CN(C(=O)c1ccc(-c2ccc(Cl)cc2)o1)c1ccc(N2CCNCC2)cc1 | – | – | > 20 µM | –
CCCCN(C(=O)c1ccc(-c2ccc(Cl)cc2)o1)c1ccc(N2CCNCC2)cc1 | – | – | 19 µM | –
O=C(Nc1ccc(N2CCNCC2)cc1)c1ccc(-c2ccc(Cl)cc2)s1 | 9 µM | 5 µM | 8 µM | –
O=C(Nc1ccc(N2CCNCC2)c(F)c1)c1ccc(-c2ccc(Cl)cc2)o1 | 6.7 µM | > 3.4 µM | 16 µM | –
O=C(Nc1ccc(N2CCNCC2)cc1)c1ccc(-c2ccc(Cl)cc2)o1 | 5.5 µM | 2 µM | > 10 µM | IC50 [15]: > 30 µM; IC50 [16]: > 30 µM; IC50 [17]: > 30 µM; IC50 [18]: > 30 µM; IC50 [19]: > 30 µM; IC50 [20]: > 30 µM; IC50 [21]: > 30 µM; IC50 [22]: 7.5 µM; IC50 [23]: > 30 µM; IC50 [24]: > 30 µM; IC50 [25]: > 30 µM; solubility [26]: > 20 µM; IC50 [27]: 5 µM; IC50 [28]: > 30 µM
